Experimental findings from ChEMBL document CHEMBL3870311, “Synthesis and biological evaluation of C1-O-substituted-3-(3-butylamino-2-hydroxy-propoxy)-xanthen-9-one as topoisomerase IIα catalytic inhibitors” (Eur J Med Chem, 2016) are described below.

Active and inactive are the calls of the source. The rule behind the calls is not given here.

The nature of data set [1]: Cytotoxicity against human NCI-N87 cells assessed as reduction in cell growth after 72 hrs by CCK8 assay. It is filed as functional, cell-based. To be noted: NCI-N87, 72 h. The method in brief: (§1)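 Cells (2~4 x 10^4 per well) seeded overnight in media with 10% FBS, 37 °C, 5% CO₂, then exposed to graded compound concentrations for 72 h. CCK-8 solution added for a further 4 h; absorbance read at 450 nm. IC₅₀ from four-parameter logistic fit; adriamycin, etoposide and camptothecin as positive controls.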

Data set [2] has as its target T1, DNA topoisomerase 2-alpha (Homo sapiens, UniProt P11388). Description: Inhibition of human topoisomerase-2 alpha at 20 uM using supercoiled pBR322 DNA as substrate after 30 mins by agarose gel electrophoresis relative to control.
Data set [3] addresses T1, DNA topoisomerase 2-alpha. As to the kind of experiment: Poisoning activity at human topoisomerase-2 alpha assessed as stabilization of enzyme-pBR322 DNA cleavage complex by measuring linear DNA formation at 100 uM after 30 mins by agarose gel electrophoresis. The note with it: 0.5 h.
A short description of data set [4]: Cytotoxicity against human T47D cells assessed as reduction in cell growth after 72 hrs by CCK8 assay. The class given is functional, cell-based. The method in brief:
as §1
(Formazan colour is commonly taken as a measure of viable cells.)

Data set [5] has as its target T1, DNA topoisomerase 2-alpha. Description: Poisoning activity at topoisomerase-2 alpha in human T47D cells assessed as induction of DNA damage by measuring comet formation at 5 to 10 uM after 24 hrs by SYBR Green staining based inverted fluorescence microscopic analysis. It is filed as cell-based. In short, it runs like this: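 Alkaline comet assay: T47D cells seeded in six-well plates, treated at ~70% confluence with 5 or 10 µM compound for 24 h, trypsinized, embedded in low-melting agarose. Lysis 30 min at 4 °C, alkaline unwinding (pH>13) 30 min, electrophoresis 20 min at 15 V, SYBR Green stain; imaged by inverted fluorescence microscopy, percent DNA in tail quantified.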

Data set [6] can be described thus: Cytotoxicity against human HCT15 cells assessed as reduction in cell growth after 72 hrs by CCK8 assay. The class given is functional, cell-based. The note with it: HCT-15, 72 h. In short, it runs like this: as §1
The nature of data set [7]: Cytotoxicity against human HeLa cells assessed as reduction in cell growth after 72 hrs by CCK8 assay. The class given is functional, cell-based. The method in brief:
as §1

Data set [8] deals with T1, DNA topoisomerase 2-alpha. Description: Inhibition of topoisomerase-2 alpha catalytic activity in human T47D cells assessed as increase in free topoisomerase-2 alpha level at 50 uM after 2 hrs by Western blot method. The class given is cell-based. In short, it runs like this: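 T47D cells (2 x 10^5 per well) seeded overnight, treated 2 h at 37 °C with 50 µM compound or etoposide in serum-free RPMI. Harvested cells washed in PBS, lysed in 62.5 mM Tris-HCl pH 6.8, 1 mM EDTA, 2% SDS with sonication; cleared supernatant run on 10% SDS-PAGE and free topo IIα detected by Western blot.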
A general note: In western blotting, separated proteins are transferred to a membrane and probed.

Data set [9] deals with T1, DNA topoisomerase 2-alpha. As to the kind of experiment: Inhibition of human topoisomerase-2 alpha at 100 uM using supercoiled pBR322 DNA as substrate after 30 mins by agarose gel electrophoresis method relative to control.

T1 sequence (P11388 whole entry): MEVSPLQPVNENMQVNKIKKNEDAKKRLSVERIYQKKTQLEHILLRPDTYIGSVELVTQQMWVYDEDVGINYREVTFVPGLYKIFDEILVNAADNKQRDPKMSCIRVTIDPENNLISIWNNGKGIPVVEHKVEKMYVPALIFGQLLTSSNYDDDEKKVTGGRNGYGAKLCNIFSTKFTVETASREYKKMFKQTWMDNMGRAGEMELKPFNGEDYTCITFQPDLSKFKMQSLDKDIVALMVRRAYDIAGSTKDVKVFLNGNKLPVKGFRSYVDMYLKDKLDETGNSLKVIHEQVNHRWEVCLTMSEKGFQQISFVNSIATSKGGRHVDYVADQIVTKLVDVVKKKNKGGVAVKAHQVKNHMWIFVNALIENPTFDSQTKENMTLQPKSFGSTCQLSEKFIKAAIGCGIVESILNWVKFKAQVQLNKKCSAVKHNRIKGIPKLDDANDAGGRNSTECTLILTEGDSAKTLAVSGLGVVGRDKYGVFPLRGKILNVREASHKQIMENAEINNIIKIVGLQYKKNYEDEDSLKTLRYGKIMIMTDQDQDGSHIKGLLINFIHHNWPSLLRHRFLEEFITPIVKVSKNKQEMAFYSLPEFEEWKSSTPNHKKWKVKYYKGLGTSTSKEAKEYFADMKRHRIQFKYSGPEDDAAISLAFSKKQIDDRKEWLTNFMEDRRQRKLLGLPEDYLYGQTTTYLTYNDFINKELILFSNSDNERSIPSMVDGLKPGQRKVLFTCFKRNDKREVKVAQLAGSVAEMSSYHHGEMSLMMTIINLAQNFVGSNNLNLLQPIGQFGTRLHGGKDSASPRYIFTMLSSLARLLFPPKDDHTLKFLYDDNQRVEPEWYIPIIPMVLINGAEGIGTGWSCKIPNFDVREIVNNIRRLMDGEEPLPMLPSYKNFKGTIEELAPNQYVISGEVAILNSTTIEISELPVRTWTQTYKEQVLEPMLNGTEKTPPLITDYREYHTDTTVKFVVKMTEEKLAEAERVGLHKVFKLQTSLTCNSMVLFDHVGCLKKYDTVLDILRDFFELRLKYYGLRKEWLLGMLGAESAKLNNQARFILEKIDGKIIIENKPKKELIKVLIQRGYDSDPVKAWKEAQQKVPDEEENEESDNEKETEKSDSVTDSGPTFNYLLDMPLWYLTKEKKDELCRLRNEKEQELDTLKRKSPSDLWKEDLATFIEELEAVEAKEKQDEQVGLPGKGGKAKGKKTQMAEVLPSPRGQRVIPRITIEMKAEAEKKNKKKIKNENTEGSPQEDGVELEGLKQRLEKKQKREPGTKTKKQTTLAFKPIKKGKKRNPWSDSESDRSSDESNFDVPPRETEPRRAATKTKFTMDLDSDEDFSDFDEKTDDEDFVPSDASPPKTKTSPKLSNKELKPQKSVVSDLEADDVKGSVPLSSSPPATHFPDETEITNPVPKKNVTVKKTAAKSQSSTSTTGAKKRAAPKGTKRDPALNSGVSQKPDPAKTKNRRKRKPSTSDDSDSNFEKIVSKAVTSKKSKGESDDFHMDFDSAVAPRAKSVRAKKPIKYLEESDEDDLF

For the compound `COc1cc([C@@H]2c3cc4c(cc3[C@@H](O[C@@H]3O[C@@H]5CO[C@@H](C)O[C@H]5[C@H](O)[C@H]3O)[C@H]3COC(=O)[C@H]23)OCO4)cc(OC)c1O` [ETOPOSIDE], the IC50 came to 1290 nM in [1], 2800 nM in data set [4], 1060 nM in [6] and 10000 nM in [7]. The inhibition in data set [2] came to 45.6%. Further, the outcome in data set [3] and in [5] was Active.

For the compound `CCCCNCC(O)COc1cc(OCCc2cccc(Cl)c2)c2c(=O)c3cccc(OC)c3oc2c1` (stereo not given), the IC50 in data set [1] worked out at 400 nM; in [4], 190 nM; in data set [6] it was 1490 nM; in [7] it was 2600 nM. The inhibition came to 20.4% in data set [2] and 62.8% in [9]. In data set [8], the inhibition result was “Active”.

Turning to `CCCCNCC(O)COc1cc(OCc2cccc(OC)c2)c2c(=O)c3cccc(OC)c3oc2c1` (stereo not given), the IC50 in [1] worked out at 1320 nM; in data set [4], 1360 nM; in data set [6] it was 1740 nM; in data set [7], 2300 nM. Also, the inhibition was 12.4% in [2] and 41.6% in [9].

Take `CCCCNCC(O)COc1cc(OCc2ccc(OC)cc2)c2c(=O)c3ccccc3oc2c1` (stereo not given): the IC50 amounted to 1800 nM in [1], 1410 nM in data set [4], 2170 nM in data set [6] and 4810 nM in [7]. The inhibition in data set [2] was determined as 21.1%; in data set [9], 55.9%.

Take `CCCCCOc1cc(OCC(O)CNCCCC)cc2oc3c(OC)cccc3c(=O)c12` (stereo not given): the IC50 stood at 480 nM in [1], 780 nM in data set [4], 1810 nM in [6] and 3840 nM in data set [7]. Also, the inhibition in data set [2] turned out to be 9.5%; in data set [9], 36.3%.

Take `CCCCNCC(O)COc1cc(OCc2ccc(OC)cc2)c2c(=O)c3cccc(OC)c3oc2c1` (stereo not given): the IC50 in data set [1] was 250 nM; in data set [4], 1520 nM; in [6], 2290 nM; in data set [7] it was 1820 nM. Also, the inhibition in data set [2] was determined as 13.9%; in [9], 44.8%.

On to `CCCCNCC(O)COc1cc(OCc2cccc(OC)c2)c2c(=O)c3ccccc3oc2c1` (stereo not given), for which the IC50 in data set [1] worked out at 70 nM; in data set [4], 2570 nM; in data set [6], 1910 nM; in data set [7] it was 5860 nM. Further, the inhibition is 19.5% in [2] and 58.7% in [9].

For the compound `CCCCNCC(O)COc1cc(OCCc2ccc(Cl)cc2)c2c(=O)c3ccccc3oc2c1` (stereo not given), the IC50 in data set [1] stood at 3630 nM; in data set [4], 630 nM; in data set [6] it was 2130 nM; in [7], 1370 nM. In addition, the inhibition in [2] was 23 to 23.3%; in data set [9], 94.4%. In addition, the inhibition entry in [8] was “Active”.

In the case of `CCCCNCC(O)COc1cc(OCc2cccc(Cl)c2)c2c(=O)c3cccc(OC)c3oc2c1` (stereo not given), the IC50 in data set [1] came out at 1160 nM; in [4], 670 nM; in data set [6], 1590 nM; in data set [7], 2400 nM. For the same compound, the results for the inhibition in data set [2] and in data set [9] were 6.3% and 45.4%, respectively.

As for `CCCCNCC(O)COc1cc(OCCc2cccc(Cl)c2)c2c(=O)c3ccccc3oc2c1` (stereo not given), the IC50 in data set [1] turned out to be 380 nM; in data set [4], 1720 nM; in data set [6] it was 2280 nM; in data set [7], 2560 nM. Moreover, the inhibition in data set [2] stood at 16.6%; in data set [9], 46.2%. Besides, the inhibition result in data set [8] was “Active”.

In the case of `CCCCNCC(O)COc1cc(OCc2cccc(C(F)(F)F)c2)c2c(=O)c3ccccc3oc2c1` (stereo not given), the IC50 in [1] came to 240 nM; in [4] it was 140 nM; in data set [6], 2450 nM; in [7], 2260 nM. Moreover, the results for the inhibition in data set [2] and in data set [9] were 9.3% and 64.6%, respectively.

As usually defined, the IC50 is the concentration that inhibits the measured activity by half. As usually defined, the inhibition is the change of the read-out against control, counted positive when it falls.
